14 molecules from ChEMBL document CHEMBL1150958, “Growth-inhibitory activities of benzofuran and chromene derivatives toward Tenebrio molitor” (1998) can be followed below.

For test [1], the system named is Tenebrio molitor. Briefly: Growth inhibition of last instar larvae of Tenebrio molitor assessed as successful pupation at 120 ug/larvae, applied topically measured every 24 hrs for 30 days. Also on record: scale not given: the % may be the effect or the level left. The format is functional. The method in brief: (§1)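 Last-instar T. molitor larvae (113–160 mg, from a stock culture kept on wheat bran) were dosed once, topically on the ventral abdominal segments by microsyringe, with 2 µL acetone solution (120 µg compound per larva). Solvent-only controls were included. Larvae were unfed. Pupation and pupal-stage length were scored every 24 h to day 30. n = 60, mean (SE). Pupation was analysed by χ² test and pupal duration by Dunnett test.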

Test [2] has as its system Tenebrio molitor. The test is described as follows: Growth inhibition of last instar larvae of Tenebrio molitor assessed as duration of pupal stage at 120 ug/larvae, applied topically measured every 24 hrs for 30 days. It counts as functional. An outline of the steps: as §1

For the molecule `C=C(COC(C)=O)[C@@H]1Cc2cc(C(C)=O)c(O)cc2O1`, the Activity in the test with Tenebrio molitor [1] was determined as 73.3%; in the test with Tenebrio molitor [2] it was 11.2 days.
The like results for `O=C(O)/C=C/c1ccc(O)cc1` [COUMARIC ACID] were, in that order, 87% and 10 days.
The matching figures for `CC(=O)c1ccc2c(c1)C(=O)CC(C)(C)O2`: 87% and 12.1 days.
The like results for `COC(=O)/C=C/c1ccc2c(c1)CCC(C)(C)O2` were, in that order, 87% and 7 days.
`CC(=O)c1ccc(O)c(C(=O)C=C(C)C)c1`: the Activity with Tenebrio molitor [1] worked out at 75%; in the test with Tenebrio molitor [2], 11.4 days.
The matching figures for `C=C(COC(C)=O)[C@@H]1Cc2cc(C(C)=O)ccc2O1`: 75% and 9.8 days.
As for `CC(=O)c1cc2c(cc1O)OC(C)(C)C=C2` [DEMETHYLENCECALIN], the Activity with Tenebrio molitor [1] came to 66.6%; with Tenebrio molitor [2] it was 11.5 days.
As for `C=C(CO)[C@@H]1Cc2cc(C(C)=O)c(O)cc2O1`, the Activity with Tenebrio molitor [1] was 73%; with Tenebrio molitor [2] it was 11.6 days.
In the case of `O=C(O)/C=C/c1ccccc1` [CINNAMIC ACID], the values for the Activity in the test with Tenebrio molitor [1] and with Tenebrio molitor [2] were 92% and 8.7 days, respectively.
The like results for `CC(C)=CCc1cc(/C=C/C(=O)O)ccc1O` [DRUPANIN] were, in that order, 63% and 13 days.
The like results for `C=C(C)c1cc2cc(C(C)=O)c(O)cc2o1` [EUPARIN] were, in that order, 83% and 10.5 days.
For the molecule `C=C(CO)[C@@H]1Cc2cc(C(C)=O)ccc2O1` [BITALIN A], the Activity in the test on Tenebrio molitor [1] amounted to 75%; in the test on Tenebrio molitor [2], 8.6 days.
As for `CC(C)CCc1cc(CCC(=O)O)ccc1O`, the Activity in the test with Tenebrio molitor [1] came out at 50%; in the test with Tenebrio molitor [2], 10.2 days.
The like results for `C=C(COC(=O)/C=C/c1ccc(O)cc1)[C@@H]1Cc2cc(C(C)=O)ccc2O1` were, in that order, 26% and 10.5 days.
